Experimental data taken from ChEMBL document CHEMBL4145697, “Replacement of a Naphthalene Scaffold in Kelch-like ECH-Associated Protein 1 (KEAP1)/Nuclear Factor (Erythroid-derived 2)-like 2 (NRF2) Inhibitors” (J Med Chem, 2018).
≈ marks a conversion by molar mass, not a printed value. Calls of active or inactive are those of the source. The calls are words filed in the database; no cut-off is given here.

Assays:
[1] = target: Keap1/Nrf2 (Homo sapiens, UniProt Q14145); experiment: Inhibition of Keap1 Kelch domain (unknown origin) /Nrf2 (unknown origin) interaction using fluorescein-labeled 9-mer peptide containing NRF2 Neh2 domain ETGE motif by fluorescence anisotropy assay; type: protein assay
[2] = Kinetic solubility in pH 7.4 incubated for 1 hr by HPLC method; type: physicochemical; conditions: buffer, read-out: Kinetic_solubility
[3] = Stability in mouse liver microsomes assessed as compound remaining level at 200 uM incubated for 20 mins by LC-MS method; type: ADME, microsome; conditions: read-out: Stability
[4] = system: Escherichia coli; experiment: Cytotoxicity in Escherichia coli WP2 uvrA (pKM101) at 1.5 to 1000 ug/well; type: organism-based; conditions: in vivo
In short: (§1)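 Mini-Ames plate incorporation; compounds dissolved in DMSO, tested at 1.5–1000 µg/well with and without Aroclor 1254-induced rat liver S9, alongside solvent and positive controls. Cells in top agar over minimal glucose agar; triplicate wells (vehicle sextuplicate), 37 ± 2 °C for 48–72 h. Cytotoxicity scored as fewer revertants per well and/or thinning or loss of background lawn relative to negative control.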

[5] = system: Salmonella typhimurium; experiment: Cytotoxicity in Salmonella typhimurium TA98 at 1.5 to 1000 ug/well; type: organism-based; conditions: salmonella enterica subsp. enterica serovar typhimurium; in short: as §1
[6] = system: Salmonella typhimurium; experiment: Mutagenicity in Salmonella typhimurium TA100 assessed as increase in number of revertant colonies at 1.5 to 1000 ug/well in presence of rat liver S9 fractions incubated for 48 to 72 hrs; type: toxicity, organism-based; conditions: salmonella enterica subsp. enterica serovar typhimurium
In short: (§2)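 Reverse mutation at histidine locus in top agar (0.6% agar, 0.5% NaCl, histidine/biotin) with Aroclor 1254-induced rat liver S9 mix; DMSO vehicle, doses 1.5–1000 µg/well. Plated in triplicate wells (vehicle sextuplicate) on minimal glucose agar, 37 ± 2 °C for 48–72 h. Revertant colonies counted manually; fold-change over DMSO, p-values by two-tailed t-test.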

[7] = system: Salmonella typhimurium; experiment: Cytotoxicity in Salmonella typhimurium TA100 at 1.5 to 1000 ug/well; type: organism-based; conditions: salmonella enterica subsp. enterica serovar typhimurium; in short: as §1
[8] = system: Salmonella typhimurium; experiment: Mutagenicity in Salmonella typhimurium TA98 assessed as increase in number of revertant colonies at 1.5 to 1000 ug/well in presence of rat liver S9 fractions incubated for 48 to 72 hrs; type: toxicity, organism-based; conditions: salmonella enterica subsp. enterica serovar typhimurium; in short: as §2
[9] = system: Salmonella typhimurium; experiment: Cytotoxicity in Salmonella typhimurium TA1535 at 1.5 to 1000 ug/well; type: organism-based; conditions: salmonella enterica subsp. enterica serovar typhimurium; in short: as §1
[10] = Lipophilicity, log D of the compound; type: physicochemical; conditions: octanol/water
[11] = system: Salmonella typhimurium; experiment: Cytotoxicity in Salmonella typhimurium TA1537 at 1.5 to 1000 ug/well; type: organism-based; conditions: salmonella enterica subsp. enterica serovar typhimurium; in short: as §1
[12] = Stability in mouse liver microsomes assessed as compound remaining level at 1 uM incubated for 20 mins by LC-MS method
[13] = Stability in human liver microsomes assessed as compound remaining level at 1 uM incubated for 20 mins by LC-MS method
[14] = system: HaCaT; experiment: Effect on SOD2 gene expression in human HaCaT cells at 10 uM incubated for 24 hrs by qPCR method; type: ADME, cell-based
[15] = system: HaCaT; experiment: Effect on SOD2 gene expression in human HaCaT cells at 10 uM incubated for 6 hrs by qPCR method; type: ADME, cell-based
[16] = target: T1, Keap1/Nrf2 (Homo sapiens) (UniProt Q16236+Q14145); experiment: Inhibition of Keap1/Nrf2 interaction in human HaCaT cells assessed as increase in NQO1 gene expression at 10 uM incubated for 6 hrs by qPCR method; type: cell-based
[17] = target: Kelch-like ECH-associated protein 1 (Homo sapiens, UniProt Q14145); experiment: Binding affinity to Keap1 Kelch domain (unknown origin) by surface plasmon resonance assay
[18] = target: T1, Keap1/Nrf2 (Homo sapiens); experiment: Inhibition of Keap1/Nrf2 interaction in human HaCaT cells assessed as increase in GCLC gene expression at 10 uM incubated for 6 hrs by qPCR method; type: cell-based
[19] = target: T1, Keap1/Nrf2 (Homo sapiens); experiment: Inhibition of Keap1/Nrf2 interaction in human HaCaT cells assessed as increase in NQO1 protein expression at 10 uM incubated for 24 hrs by Western blot method; type: cell-based
In short: (§3)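 HaCaT cells in DMEM, 10% FBS, 1% antibiotics, treated at 70–80% confluence with 10 μM compound or DMSO for 6 or 24 h in complete medium. Lysates (~40 μg protein) resolved by 10% SDS-PAGE, immunoblotted for NQO1; bands quantified against GAPDH, vehicle set to one arbitrary unit.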

[20] = target: T1, Keap1/Nrf2 (Homo sapiens); experiment: Inhibition of Keap1/Nrf2 interaction in human HaCaT cells assessed as increase in HMOX1 gene expression at 10 uM incubated for 6 hrs by qPCR method; type: cell-based
[21] = target: T1, Keap1/Nrf2 (Homo sapiens); experiment: Inhibition of Keap1/Nrf2 interaction in human HaCaT cells assessed as increase in NQO1 protein expression at 10 uM incubated for 6 hrs by Western blot method; type: cell-based; in short: as §3
[22] = target: T1, Keap1/Nrf2 (Homo sapiens); experiment: Inhibition of Keap1/Nrf2 interaction in human HaCaT cells assessed as increase in GCLC gene expression at 10 uM incubated for 24 hrs by qPCR method; type: cell-based
[23] = target: T1, Keap1/Nrf2 (Homo sapiens); experiment: Inhibition of Keap1/Nrf2 interaction in human HaCaT cells assessed as increase in GCLM gene expression at 10 uM incubated for 24 hrs by qPCR method; type: cell-based
[24] = target: T1, Keap1/Nrf2 (Homo sapiens); experiment: Inhibition of Keap1/Nrf2 interaction in human HaCaT cells assessed as increase in NRF2 nuclear accumulation at 10 uM incubated for 24 hrs by immunoblot assay; type: cell-based
[25] = target: T1, Keap1/Nrf2 (Homo sapiens); experiment: Inhibition of Keap1/Nrf2 interaction in human HaCaT cells assessed as increase in NQO1 gene expression at 10 uM incubated for 24 hrs by qPCR method; type: cell-based
[26] = target: T1, Keap1/Nrf2 (Homo sapiens); experiment: Inhibition of Keap1/Nrf2 interaction in human HaCaT cells assessed as increase in GCLM gene expression at 10 uM incubated for 6 hrs by qPCR method; type: cell-based
[27] = target: T1, Keap1/Nrf2 (Homo sapiens); experiment: Inhibition of Keap1/Nrf2 interaction in human HaCaT cells assessed as increase in NRF2 nuclear accumulation at 10 uM incubated for 6 hrs by immunoblot assay; type: cell-based
[28] = target: T1, Keap1/Nrf2 (Homo sapiens); experiment: Inhibition of Keap1/Nrf2 interaction in human HaCaT cells assessed as increase in HMOX1 gene expression at 10 uM incubated for 24 hrs by qPCR method; type: cell-based

T1 sequence (Q14145 whole entry, looked up, the tested form may be a part): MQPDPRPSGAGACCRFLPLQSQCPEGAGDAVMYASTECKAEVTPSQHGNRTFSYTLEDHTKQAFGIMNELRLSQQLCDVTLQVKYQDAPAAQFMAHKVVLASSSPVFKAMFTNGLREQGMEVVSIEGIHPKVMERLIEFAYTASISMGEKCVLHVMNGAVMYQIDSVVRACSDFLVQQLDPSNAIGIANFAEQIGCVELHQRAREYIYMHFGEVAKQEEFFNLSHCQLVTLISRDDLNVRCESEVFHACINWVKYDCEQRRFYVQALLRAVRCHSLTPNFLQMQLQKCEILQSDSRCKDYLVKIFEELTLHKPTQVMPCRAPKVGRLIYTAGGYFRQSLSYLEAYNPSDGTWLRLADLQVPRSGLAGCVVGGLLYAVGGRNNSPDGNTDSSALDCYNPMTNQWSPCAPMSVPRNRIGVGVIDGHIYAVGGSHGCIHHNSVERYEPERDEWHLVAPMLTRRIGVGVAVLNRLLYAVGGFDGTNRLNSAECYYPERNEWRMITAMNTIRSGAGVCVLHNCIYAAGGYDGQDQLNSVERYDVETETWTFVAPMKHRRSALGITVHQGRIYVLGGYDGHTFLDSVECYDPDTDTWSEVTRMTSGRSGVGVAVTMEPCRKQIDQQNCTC
T1 sequence (Q16236 whole entry, looked up, the tested form may be a part): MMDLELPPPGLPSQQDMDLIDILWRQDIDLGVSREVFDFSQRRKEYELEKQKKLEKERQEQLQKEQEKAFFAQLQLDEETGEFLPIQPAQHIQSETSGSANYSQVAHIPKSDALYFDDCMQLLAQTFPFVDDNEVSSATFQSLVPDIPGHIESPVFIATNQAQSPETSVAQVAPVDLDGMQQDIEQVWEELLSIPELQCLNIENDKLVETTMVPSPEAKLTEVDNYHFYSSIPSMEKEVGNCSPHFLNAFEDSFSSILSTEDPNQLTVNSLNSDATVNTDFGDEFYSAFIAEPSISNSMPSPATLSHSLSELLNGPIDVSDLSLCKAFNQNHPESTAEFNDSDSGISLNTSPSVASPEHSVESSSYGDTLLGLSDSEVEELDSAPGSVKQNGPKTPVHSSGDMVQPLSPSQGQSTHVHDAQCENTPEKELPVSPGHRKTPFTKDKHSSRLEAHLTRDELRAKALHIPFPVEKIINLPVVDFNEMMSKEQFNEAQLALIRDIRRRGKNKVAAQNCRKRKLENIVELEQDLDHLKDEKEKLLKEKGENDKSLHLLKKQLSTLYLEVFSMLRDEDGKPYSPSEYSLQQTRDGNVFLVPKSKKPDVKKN
Chain of Keap1/Nrf2 (Q16236 whole entry, the tested form may be a part): as the sequence (Q16236 whole entry, looked up, the tested form may be a part) above
Chain of Keap1/Nrf2 (Q14145 whole entry, the tested form may be a part): as the sequence (Q14145 whole entry, looked up, the tested form may be a part) above
Chain of Kelch-like ECH-associated protein 1 (Q14145 whole entry, the tested form may be a part): as the sequence (Q14145 whole entry, looked up, the tested form may be a part) above

COc1ccc(S(=O)(=O)N(CC(=O)O)c2ccc(N(CC(=O)O)S(=O)(=O)c3ccc(OC)cc3)c3[nH]ccc23)cc1
IC50 [1]: 1300 nM

COc1ccc(S(=O)(=O)Nc2ccc(NS(=O)(=O)c3ccc(OC)cc3)c3[nH]ccc23)cc1
IC50 [1]: > 25000 nM

COc1ccc(S(=O)(=O)N(CC(=O)O)c2ccc(N(CC(=O)O)S(=O)(=O)c3ccc(OC)cc3)cc2)cc1
IC50 [1]: 980 nM

COc1ccc(S(=O)(=O)N(CC(N)=O)c2ccc(N(CC(N)=O)S(=O)(=O)c3ccc(OC)cc3)c3ccccc23)cc1
solubility kinetic at 1 h [2]: 22 µM (≈ 13.5 µg/mL)
remaining at 20 min, 200 µM [3]: 0%

COc1ccc(S(=O)(=O)N(CC(=O)O)c2ccc(N(CC(=O)O)S(=O)(=O)c3ccc(OC)cc3)c3ccccc23)cc1
Activity [4]: Non-Toxic
Activity [5]: Non-Toxic
Activity [6]: Dose-dependent effect
Activity [7]: Non-Toxic
Activity [8]: Dose-dependent effect
Activity [9]: Non-Toxic
logD [10]: -1.9
Activity [11]: Non-Toxic
Stability [12]: Stable
Stability [13]: Stable
solubility kinetic at 1 h [2]: 440 µM (≈ 270 µg/mL)

COc1ccc(S(=O)(=O)Nc2ccc(NS(=O)(=O)c3ccc(OC)cc3)c3ccccc23)cc1
solubility kinetic at 1 h [2]: 5.4 µM (≈ 2.69 µg/mL)
remaining at 20 min, 200 µM [3]: 15%

COc1ccc(S(=O)(=O)Nc2nnc(NS(=O)(=O)c3ccc(OC)cc3)c3ccccc23)cc1
IC50 [1]: > 25000 nM

COc1ccc(S(=O)(=O)N(CC(=O)O)Cc2ccccc2CN(CC(=O)O)S(=O)(=O)c2ccc(OC)cc2)cc1
IC50 [1]: > 25000 nM

COc1ccc(S(=O)(=O)N(CC(=O)O)c2ccc(N(CC(=O)O)S(=O)(=O)c3ccc(OC)cc3)nc2)cc1
IC50 [1]: > 25000 nM

COc1ccc(S(=O)(=O)N(CC(=O)O)C(=O)c2ccccc2C(=O)N(CC(=O)O)S(=O)(=O)c2ccc(OC)cc2)cc1
IC50 [1]: > 25000 nM

COc1ccc(S(=O)(=O)N(CC(=O)O)c2cnc(N(CC(=O)O)S(=O)(=O)c3ccc(OC)cc3)c3ccccc23)cc1
Activity [14]: Non-Toxic
Activity [4]: Non-Toxic
Activity [5]: Non-Toxic
Activity [7]: Non-Toxic
Activity [9]: Non-Toxic
logD [10]: -1.7
Activity [11]: Non-Toxic
Activity [15]: Non-Toxic

COc1ccc(S(=O)(=O)Nc2ccc(NS(=O)(=O)c3ccc(OC)cc3)c3ncccc23)cc1
IC50 [1]: > 25000 nM

COc1ccc(S(=O)(=O)N(CC(=O)O)c2ccc(N(CC(=O)O)S(=O)(=O)c3ccc(OC)cc3)c3ncccc23)cc1
Activity [14]: Non-Toxic
IC50 [1]: 101 nM
inhibition [16]: Active
Kd [17]: 103 nM
inhibition [18]: Active
inhibition [19]: Active
inhibition [20]: inactive
inhibition [21]: Active
inhibition [22]: Active
Activity [15]: Non-Toxic
inhibition [23]: Active
inhibition [24]: Active
inhibition [25]: Active
inhibition [26]: Active
inhibition [27]: Active
inhibition [28]: inactive

COc1ccc(S(=O)(=O)N(CC=CCN(CC(=O)O)S(=O)(=O)c2ccc(OC)cc2)CC(=O)O)cc1 (mixture of isomers)
IC50 [1]: > 25000 nM
